ChEMBL document CHEMBL2062460, “Disubstituted thiourea derivatives and their activity on CNS: synthesis and biological evaluation” (Eur J Med Chem, 2012)
Values after ≈ are worked out from the molar mass of the structure shown. Active and inactive are the calls of the source. The calls are words filed in the database; no cut-off is given here.

Tests used:
[1] = tested on: Staphylococcus epidermidis; experiment: Antibacterial activity against methicillin-resistant Staphylococcus epidermidis clinical isolate 377/09 after 18 hrs by twofold serial agar dilution technique; type: functional; conditions: clinical isolate 377/09, 18 h
Method in brief: (§1)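 Clinical isolates came from patients in Warsaw Medical University Hospitals and were classed as methicillin-susceptible or -resistant. MIC was determined by twofold serial agar dilution on Mueller–Hinton II agar (CLSI), 3.125–400 µg/mL in agar, with compounds in methanol or DMSO. Inoculum was 10^4 CFU/mL and plates were read after 18 h at 35 °C.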

[2] = tested on: Human immunodeficiency virus 1; experiment: Antiviral activity against HIV1 infected in human MT4 cells assessed as virus-induced cytopathogenicity after 4 days by MTT assay; type: functional, organism-based; conditions: Human immunodeficiency virus 1, MT4, 96 h
[3] = tested on: Staphylococcus epidermidis; experiment: Antibacterial activity against methicillin-resistant Staphylococcus epidermidis clinical isolate 340/09 after 18 hrs by twofold serial agar dilution technique; type: functional; conditions: clinical isolate 340/09, 18 h; method in brief: as §1
Bacillus subtilis [4] = experiment: Antibacterial activity against Bacillus subtilis ATCC 6633 at 400 ug/disc after 18 hrs by disc diffusion method; type: functional; conditions: ATCC 6633, 18 h, read-out: DIZ
Method in brief: (§2)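 Disc diffusion per CLSI on Mueller–Hinton II agar; 9 mm paper discs loaded from methanol or DMSO solutions to 400 µg per disc, dried; growth inhibition zone diameter read after 18 h at 35 °C.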

Escherichia coli [5] = experiment: Antibacterial activity against Escherichia coli ATCC 10538 at 400 ug/disc after 18 hrs by disc diffusion method; type: functional, organism-based; method in brief: as §2
Staphylococcus aureus [6] = experiment: Antibacterial activity against Staphylococcus aureus ATCC 25923 at 400 ug/disc after 18 hrs by disc diffusion method; type: functional; conditions: ATCC 25923, 18 h, read-out: DIZ; method in brief: as §2
Staphylococcus aureus [7] = experiment: Antibacterial activity against methicillin-resistant Staphylococcus aureus clinical isolate 275/08 after 18 hrs by twofold serial agar dilution technique; type: functional; conditions: clinical isolate 275/08, 18 h; method in brief: as §1
Staphylococcus aureus [8] = experiment: Antibacterial activity against methicillin-susceptible Staphylococcus aureus clinical isolate 338/08 after 18 hrs by twofold serial agar dilution technique; type: functional; conditions: clinical isolate 338/08, 18 h; method in brief: as §1
Bacillus subtilis [9] = experiment: Antibacterial activity against Bacillus subtilis ATCC 6633 after 18 hrs by twofold serial agar dilution technique; type: functional; conditions: ATCC 6633, 18 h
Candida parapsilosis = experiment: Antifungal activity against Candida parapsilosis ATCC 22019 at 400 ug/disc after 18 hrs by disc diffusion method; type: functional, organism-based
Method in brief: (§3)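 Yeasts tested by disc diffusion (CLSI) on RPMI agar with 2% glucose; 9 mm paper discs bearing 400 µg compound from methanol or DMSO solution; inhibition zone diameter read after 18 h at 35 °C.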

Escherichia coli [10] = experiment: Antibacterial activity against Escherichia coli ATCC 25922 at 400 ug/disc after 18 hrs by disc diffusion method; type: functional, organism-based; method in brief: as §2
[11] = tested on: Staphylococcus epidermidis; experiment: Antibacterial activity against methicillin-resistant Staphylococcus epidermidis clinical isolate 315/08 after 18 hrs by twofold serial agar dilution technique; type: functional; conditions: clinical isolate 315/08, 18 h; method in brief: as §1
Staphylococcus aureus [12] = experiment: Antibacterial activity against Staphylococcus aureus ATCC 29213 at 400 ug/disc after 18 hrs by disc diffusion method; type: functional; conditions: ATCC 29213, 18 h, read-out: DIZ; method in brief: as §2
Staphylococcus aureus [13] = experiment: Antibacterial activity against Staphylococcus aureus NCTC 4163 after 18 hrs by twofold serial agar dilution technique; type: functional; conditions: NCTC 4163, 18 h
Method in brief: (§4)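 Twofold serial agar dilution on Mueller–Hinton II agar, following CLSI guidelines. Compounds were dissolved in methanol or DMSO and tested at final agar concentrations of 3.125–400 µg/mL. Final inoculum was 10^4 CFU/mL.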

Pseudomonas aeruginosa [14] = experiment: Antibacterial activity against Pseudomonas aeruginosa ATCC 27853 at 400 ug/disc after 18 hrs by disc diffusion method; type: functional, organism-based; method in brief: as §2
Micrococcus luteus [15] = experiment: Antibacterial activity against Micrococcus luteus ATCC 9341 at 400 ug/disc after 18 hrs by disc diffusion method; type: functional; conditions: ATCC 9341, 18 h, read-out: DIZ; method in brief: as §2
[16] = tested on: Staphylococcus epidermidis; experiment: Antibacterial activity against methicillin-resistant Staphylococcus epidermidis clinical isolate 341/09 after 18 hrs by twofold serial agar dilution technique; type: functional; conditions: clinical isolate 341/09, 18 h; method in brief: as §1
Staphylococcus aureus [17] = experiment: Antibacterial activity against methicillin-resistant Staphylococcus aureus clinical isolate 325/09 after 18 hrs by twofold serial agar dilution technique; type: functional; conditions: clinical isolate 325/09, 18 h; method in brief: as §1
Staphylococcus aureus [18] = experiment: Antibacterial activity against methicillin-susceptible Staphylococcus aureus clinical isolate 339/09 after 18 hrs by twofold serial agar dilution technique; type: functional; conditions: clinical isolate 339/09, 18 h; method in brief: as §1
Proteus vulgaris = experiment: Antibacterial activity against Proteus vulgaris NCTC 4635 at 400 ug/disc after 18 hrs by disc diffusion method; type: functional, organism-based; method in brief: as §2
Staphylococcus aureus [19] = experiment: Antibacterial activity against methicillin-resistant Staphylococcus aureus clinical isolate 329/08 after 18 hrs by twofold serial agar dilution technique; type: functional; conditions: clinical isolate 329/08, 18 h; method in brief: as §1
Bacillus cereus = experiment: Antibacterial activity against Bacillus cereus ATCC 11778 after 18 hrs by twofold serial agar dilution technique; type: functional; conditions: ATCC 11778, 18 h
[20] = tested on: Staphylococcus epidermidis; experiment: Antibacterial activity against methicillin-resistant Staphylococcus epidermidis clinical isolate 317/08 after 18 hrs by twofold serial agar dilution technique; type: functional; conditions: clinical isolate 317/08, 18 h; method in brief: as §1
Candida albicans = experiment: Antifungal activity against Candida albicans ATCC 90028 at 400 ug/disc after 18 hrs by disc diffusion method; type: functional, organism-based; method in brief: as §3
Staphylococcus aureus [21] = experiment: Antibacterial activity against methicillin-susceptible Staphylococcus aureus clinical isolate 372/09 after 18 hrs by twofold serial agar dilution technique; type: functional; conditions: clinical isolate 372/09, 18 h; method in brief: as §1
Staphylococcus aureus [22] = experiment: Antibacterial activity against methicillin-resistant Staphylococcus aureus clinical isolate 307/08 after 18 hrs by twofold serial agar dilution technique; type: functional; conditions: clinical isolate 307/08, 18 h; method in brief: as §1
[23] = tested on: Bordetella bronchiseptica; experiment: Antibacterial activity against Bordetella bronchiseptica ATCC 4617 at 400 ug/disc after 18 hrs by disc diffusion method; type: functional, organism-based; method in brief: as §2
Staphylococcus aureus [24] = experiment: Antibacterial activity against methicillin-resistant Staphylococcus aureus clinical isolate 376/09 after 18 hrs by twofold serial agar dilution technique; type: functional; conditions: clinical isolate 376/09, 18 h; method in brief: as §1
Staphylococcus aureus [25] = experiment: Antibacterial activity against methicillin-susceptible Staphylococcus aureus clinical isolate 269/08 after 18 hrs by twofold serial agar dilution technique; type: functional; conditions: clinical isolate 269/08, 18 h; method in brief: as §1
Staphylococcus aureus [26] = experiment: Antibacterial activity against Staphylococcus aureus ATCC 6538 at 400 ug/disc after 18 hrs by disc diffusion method; type: functional; conditions: ATCC 6538, 18 h, read-out: DIZ; method in brief: as §2
[27] = tested on: Staphylococcus epidermidis; experiment: Antibacterial activity against methicillin-resistant Staphylococcus epidermidis clinical isolate 342/09 after 18 hrs by twofold serial agar dilution technique; type: functional; conditions: clinical isolate 342/09, 18 h; method in brief: as §1
Micrococcus luteus [28] = experiment: Antibacterial activity against Micrococcus luteus ATCC 10240 at 400 ug/disc after 18 hrs by disc diffusion method; type: functional; conditions: ATCC 10240, 18 h, read-out: DIZ; method in brief: as §2
Staphylococcus aureus [29] = experiment: Antibacterial activity against Staphylococcus aureus ATCC 25923 after 18 hrs by twofold serial agar dilution technique; type: functional; conditions: ATCC 25923, 18 h; method in brief: as §4
Pseudomonas aeruginosa [30] = experiment: Antibacterial activity against Pseudomonas aeruginosa ATCC 15442 at 400 ug/disc after 18 hrs by disc diffusion method; type: functional, organism-based; method in brief: as §2
Pseudomonas aeruginosa [31] = experiment: Antibacterial activity against Pseudomonas aeruginosa NCTC 6749 at 400 ug/disc after 18 hrs by disc diffusion method; type: functional, organism-based; method in brief: as §2
Staphylococcus aureus [32] = experiment: Antibacterial activity against methicillin-resistant Staphylococcus aureus clinical isolate 306/08 after 18 hrs by twofold serial agar dilution technique; type: functional; conditions: clinical isolate 306/08, 18 h; method in brief: as §1

SMILES | zone of inhibition at 400 µg/disc (Bacillus subtilis [4]) [mm] | diameter of the inhibition zone (DIZ) (Escherichia coli [5]) | zone of inhibition at 400 µg/disc (Staphylococcus aureus [6]) [mm] | MIC (Staphylococcus aureus [7]) [µg/mL] | MIC (Staphylococcus aureus [8]) [µg/mL] | MIC (Bacillus subtilis [9]) [µg/mL] | diameter of the inhibition zone (DIZ) (Candida parapsilosis) | diameter of the inhibition zone (DIZ) (Escherichia coli [10]) | zone of inhibition at 400 µg/disc (Staphylococcus aureus [12]) [mm] | MIC (Staphylococcus aureus [13]) [µg/mL] | diameter of the inhibition zone (DIZ) (Pseudomonas aeruginosa [14]) | zone of inhibition at 400 µg/disc (Micrococcus luteus [15]) [mm] | MIC (Staphylococcus aureus [17]) [µg/mL] | MIC (Staphylococcus aureus [18]) [µg/mL] | diameter of the inhibition zone (DIZ) (Proteus vulgaris) | MIC (Staphylococcus aureus [19]) [µg/mL] | MIC (Bacillus cereus) [µg/mL] | diameter of the inhibition zone (DIZ) (Candida albicans) | MIC (Staphylococcus aureus [21]) [µg/mL] | MIC (Staphylococcus aureus [22]) [µg/mL] | further results
S=C(Nc1ccc(Br)cc1)Nc1nc[nH]n1 | 30 | inactive | 22 | 100 (≈ 335 µM) | 50 (≈ 168 µM) | 12.5 (≈ 41.9 µM) | inactive | inactive | 16 | 50 (≈ 168 µM) | inactive | 28 | 50 (≈ 168 µM) | 50 (≈ 168 µM) | inactive | 50 (≈ 168 µM) | 12.5 (≈ 41.9 µM) | inactive | 25 (≈ 83.8 µM) | 50 (≈ 168 µM) | MIC [1]: 25 µg/mL (≈ 83.8 µM); EC50 [2]: > 100 µM; MIC [3]: 25 µg/mL (≈ 83.8 µM); MIC [11]: 50 µg/mL (≈ 168 µM); MIC [16]: 50 µg/mL (≈ 168 µM); MIC [20]: 100 µg/mL (≈ 335 µM); diameter of the inhibition zone (DIZ) [23]: inactive; MIC (Staphylococcus aureus [24]): 50 µg/mL (≈ 168 µM); MIC (Staphylococcus aureus [25]): 25 µg/mL (≈ 83.8 µM); zone of inhibition at 400 µg/disc (Staphylococcus aureus [26]): 16 mm; MIC [27]: 25 µg/mL (≈ 83.8 µM); zone of inhibition at 400 µg/disc (Micrococcus luteus [28]): 29 mm; MIC (Staphylococcus aureus [29]): 50 µg/mL (≈ 168 µM); diameter of the inhibition zone (DIZ) (Pseudomonas aeruginosa [30]): inactive; diameter of the inhibition zone (DIZ) (Pseudomonas aeruginosa [31]): inactive; MIC (Staphylococcus aureus [32]): 50 µg/mL (≈ 168 µM)
Fc1ccccc1NC(=S)Nc1nc[nH]n1 | 20 | inactive | 19 | > 400 | > 400 | 100 (≈ 421 µM) | inactive | inactive | 12 | 200 (≈ 843 µM) | inactive | 24 | > 400 | > 400 | inactive | > 400 | 100 (≈ 421 µM) | inactive | > 400 | > 400 | diameter of the inhibition zone (DIZ) [23]: inactive; MIC (Staphylococcus aureus [24]): > 400 µg/mL; MIC (Staphylococcus aureus [25]): > 400 µg/mL; zone of inhibition at 400 µg/disc (Staphylococcus aureus [26]): 12 mm; zone of inhibition at 400 µg/disc (Micrococcus luteus [28]): 38 mm; MIC (Staphylococcus aureus [29]): 200 µg/mL (≈ 843 µM); diameter of the inhibition zone (DIZ) (Pseudomonas aeruginosa [30]): inactive; diameter of the inhibition zone (DIZ) (Pseudomonas aeruginosa [31]): inactive; MIC (Staphylococcus aureus [32]): > 400 µg/mL
Fc1cccc(NC(=S)Nc2nc[nH]n2)c1 | 32 | inactive | 34 | 25 (≈ 105 µM) | 24 (≈ 101 µM) | 50 (≈ 211 µM) | inactive | inactive | 18 | 50 (≈ 211 µM) | inactive | 36 | 12.5 (≈ 52.7 µM) | 12.5 (≈ 52.7 µM) | inactive | 12.5 (≈ 52.7 µM) | 50 (≈ 211 µM) | inactive | 25 (≈ 105 µM) | 12.5 (≈ 52.7 µM) | diameter of the inhibition zone (DIZ) [23]: inactive; MIC (Staphylococcus aureus [24]): 25 µg/mL (≈ 105 µM); MIC (Staphylococcus aureus [25]): 12.5 µg/mL (≈ 52.7 µM); zone of inhibition at 400 µg/disc (Staphylococcus aureus [26]): 15 mm; zone of inhibition at 400 µg/disc (Micrococcus luteus [28]): 40 mm; MIC (Staphylococcus aureus [29]): 50 µg/mL (≈ 211 µM); diameter of the inhibition zone (DIZ) (Pseudomonas aeruginosa [30]): inactive; diameter of the inhibition zone (DIZ) (Pseudomonas aeruginosa [31]): inactive; MIC (Staphylococcus aureus [32]): 12.5 µg/mL (≈ 52.7 µM)
